Experiment [1] in a line: Inhibition of calpain I in C2C12 myoblasts loaded with Suc-Leu-Tyr-AMC. The experiment is classed as functional, Mus musculus. An outline of the steps:
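Cultured C2C12 myoblasts loaded with fluorogenic Suc-Leu-Tyr-AMC before the experiment; cellular calpain activated with Ca2+-ionophore Br-A-23187, then substrate hydrolysis by cellular calpain measured by fluorescence; IC50 values are means of triplicates.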

The target of experiment [2] is T1, Calpain-1 catalytic subunit (Sus scrofa, UniProt P35750).
T1 sequence (P35750 whole entry): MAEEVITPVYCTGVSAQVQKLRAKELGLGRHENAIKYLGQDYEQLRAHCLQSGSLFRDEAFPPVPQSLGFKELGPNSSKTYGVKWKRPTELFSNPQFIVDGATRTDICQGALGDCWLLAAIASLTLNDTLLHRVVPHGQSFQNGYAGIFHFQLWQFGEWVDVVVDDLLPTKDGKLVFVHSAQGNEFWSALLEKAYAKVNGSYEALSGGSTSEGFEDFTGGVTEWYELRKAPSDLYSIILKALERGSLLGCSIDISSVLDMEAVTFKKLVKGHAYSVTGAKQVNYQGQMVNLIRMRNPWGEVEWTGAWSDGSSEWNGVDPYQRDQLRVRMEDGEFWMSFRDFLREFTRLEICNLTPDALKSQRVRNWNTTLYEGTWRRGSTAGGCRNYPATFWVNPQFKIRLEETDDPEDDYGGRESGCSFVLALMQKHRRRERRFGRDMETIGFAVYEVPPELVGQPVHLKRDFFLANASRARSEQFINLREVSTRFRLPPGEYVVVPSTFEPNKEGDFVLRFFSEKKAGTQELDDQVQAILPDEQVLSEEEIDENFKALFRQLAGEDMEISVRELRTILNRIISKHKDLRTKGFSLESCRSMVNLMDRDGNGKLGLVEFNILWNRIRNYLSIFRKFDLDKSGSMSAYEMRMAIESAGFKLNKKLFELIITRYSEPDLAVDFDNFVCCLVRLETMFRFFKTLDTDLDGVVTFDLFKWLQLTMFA
Kind of experiment: Inhibitory activity against porcine calpain I using Suc-Leu-Tyr-AMC fluorogenic substrate. An outline of the steps:
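Purified porcine calpain I, cell-free; hydrolysis of fluorogenic Suc-Leu-Tyr-AMC followed as fluorescence increase over 30 min (ex 360 nm, em 440 nm); IC50 values are means of triplicates.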

Regarding `CC(C)C[C@H](NC(=O)CCCCC1CCSS1)C(=O)NC(Cc1ccc(Br)cc1)C(=O)C(=O)NC1CCCCC1` (stereo not given in full), the IC50 turned out to be 280 nM in experiment [1] and 70 nM in experiment [2]. Turning to `CCNC(=O)C(=O)[C@H](Cc1ccc(Cl)cc1)NC(=O)[C@@H](NC(=O)CCCC[C@@H]1SC[C@@H]2NC(=O)N[C@@H]21)C(C)C`, the figures for the IC50 in experiment [1] and in experiment [2] were 5000 nM and 100 nM, respectively. In experiment [2], `CC(C)C[C@H](NC(=O)CCCCC1CCSS1)C(=O)NC(Cc1ccc(Br)cc1)C(=O)C(=O)N1CCOCC1` (stereo not given in full) registered an IC50 of more than 1000 nM.

Consider `CCNC(=O)C(=O)[C@H](Cc1ccc(Br)cc1)NC(=O)[C@@H](NC(=O)CCCCC1CCSS1)C(C)CC` (stereo not given in full), for which the IC50 came out at 9000 nM in experiment [1] and 180 nM in experiment [2]. As to `CCNC(=O)C(=O)[C@H](Cc1ccc(F)c(F)c1)NC(=O)[C@@H](NC(=O)CCCCC1CCSS1)C(C)C` (stereo not given in full), the IC50 in experiment [1] came out at 700 nM; in experiment [2] it was 100 nM. `CC(C)C[C@H](NC(=O)CCCCC1CCSS1)C(=O)NC(Cc1ccc(Br)cc1)C(=O)C(=O)NC(C)(C)C` (stereo not given in full): the IC50 in experiment [2] is more than 1000 nM. Consider `CCNC(=O)C(=O)[C@H](Cc1ccc(Cl)c(Cl)c1)NC(=O)[C@@H](NC(=O)CCCCC1CCSS1)C(C)C` (stereo not given in full), for which the values for the IC50 in experiment [1] and in experiment [2] were 10000 nM and 80 nM, respectively. Take `CCNC(=O)C(=O)[C@H](Cc1ccc(Cl)cc1Cl)NC(=O)[C@@H](NC(=O)CCCCC1CCSS1)C(C)C` (stereo not given in full): the IC50 in experiment [1] was determined as 40000 nM; in experiment [2], 100 nM.

Regarding `CCNC(=O)C(=O)[C@H](Cc1ccc(Cl)cc1)NC(=O)[C@@H](NC(=O)OCc1ccccc1)C(C)C`, the IC50 in experiment [1] came out at 15000 nM; in experiment [2], 90 nM. Take `CCNC(=O)C(=O)[C@H](Cc1cccs1)NC(=O)[C@@H](NC(=O)CCCCC1CCSS1)C(C)C` (stereo not given in full): the IC50 turned out to be 6000 nM in experiment [1] and 100 nM in experiment [2]. On the same counts, the results for `CCNC(=O)C(=O)[C@H](Cc1ccc(Cl)cc1)NC(=O)[C@H](CC(C)(C)C)NC(=O)CCCCC1CCSS1` (stereo not given in full) are 3500 nM and 100 nM. `CCNC(=O)C(=O)[C@@H](NC(=O)[C@@H](NC(=O)CCCCC1CCSS1)C(C)C)C(c1ccccc1)c1ccccc1` (stereo not given in full): the IC50 in experiment [2] is more than 1000 nM. With `CCNC(=O)C(=O)[C@H](Cc1ccc(OC)cc1)NC(=O)[C@@H](NC(=O)CCCCC1CCSS1)C(C)C` (stereo not given in full), the IC50 in experiment [1] was found to be 220 nM; in experiment [2] it was 120 nM.

For `CCNC(=O)C(=O)[C@H](Cc1ccc(Cl)cc1)NC(=O)[C@@H](NC(=O)CCNC(=O)CCCCC1CCSS1)C(C)C` (stereo not given in full), the IC50 in experiment [1] came out at 30000 nM; in experiment [2], 40 nM.

Take `CCNC(=O)C(=O)[C@H](Cc1ccc(Cl)cc1)NC(=O)[C@@H](NC(=O)CNC(=O)CCCCC1CCSS1)C(C)C` (stereo not given in full): the IC50 in experiment [1] came out at 1000 nM; in experiment [2] it was 30 nM. On the same counts, the results for `CCNC(=O)C(=O)[C@H](Cc1ccccc1)NC(=O)[C@@H](NC(=O)CCCCC1CCSS1)C(C)C` (stereo not given in full) are 3500 nM and 80 nM. On the same counts, the results for `CCNC(=O)C(=O)[C@H](CC1CCCCC1)NC(=O)[C@@H](NC(=O)CCCCC1CCSS1)C(C)C` (stereo not given in full) are 3000 nM and 250 nM. In the case of `CCNC(=O)C(=O)[C@@H](NC(=O)[C@@H](NC(=O)CCCCC1CCSS1)C(C)C)c1ccccc1` (stereo not given in full), the IC50 stood at 2000 nM in experiment [1] and 400 nM in experiment [2]. On the same counts, the results for `CCNC(=O)C(=O)[C@H](Cc1ccc(O)cc1)NC(=O)[C@@H](NC(=O)CCCCC1CCSS1)C(C)C` (stereo not given in full) are 2500 nM and 150 nM.

`CC(C)C[C@H](NC(=O)CCCCC1CCSS1)C(=O)NC(Cc1ccc(Br)cc1)C(=O)C(N)=O` (stereo not given in full): the IC50 in experiment [1] turned out to be 250 nM; in experiment [2], 20 nM.

For `CCCCCCCCCCCC(=O)N[C@H](C(=O)N[C@@H](Cc1ccc(Cl)cc1)C(=O)C(=O)NCC)C(C)C`, in experiment [2], the IC50 is more than 1000 nM. On the same count and under the same terms, to `CCNC(=O)C(=O)[C@H](Cc1ccc(Br)cc1)NC(=O)[C@@H](NC(=O)CCCCC1CCSS1)C1CCCCC1` (stereo not given in full) belongs more than 1000 nM; to `CCNC(=O)C(=O)[C@H](Cc1ccc(Cl)cc1)NC(=O)[C@@H](NC(=O)CCCCC1CCSS1)C(C)(C)C` (stereo not given in full), more than 1000 nM.

Source of the values: ChEMBL document CHEMBL1141207, “Novel cell-penetrating alpha-keto-amide calpain inhibitors as potential treatment for muscular dystrophy” (Bioorg Med Chem Lett, 2005).
